{"source": "ChEMBL document CHEMBL1122483", "about": "“Synthesis and antihypertensive activity of substituted trans-4-amino-3,4-dihydro-2,2-dimethyl-2H-1-benzopyran-3-ols” (1983)", "data": [{"tested_on": "Rattus norvegicus", "assay": "Maximum fall in systolic blood pressure at interval from 1 to 6 hours at a dose of 3 mg/kg when administered perorally in rats", "format": "functional, Artery", "conditions": "route oral", "in_short": "(§1)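 DOCA/NaCl-treated hypertensive rats, kept at least 2 months after surgery (body weight 300–450 g), selected at systolic pressure of 160 mmHg or more. Compound given orally by dosing needle into the esophagus as a solution or suspension in 1% w/v methylcellulose. Systolic pressure measured by tail-cuff in restrained rats at 33.5 °C, before dosing and at intervals from 1 to 6 h; each reading was the mean of at least six recordings.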", "units": {"Max fall in blood pressure": "mmHg"}, "values": [{"smiles": "CC1(C)Oc2ccc([N+](=O)[O-])cc2[C@@H](N2CCCC2)[C@@H]1O.CS(=O)(=O)O", "Max fall in blood pressure": 79}, {"smiles": "COC(=O)c1ccc2c(c1)[C@@H](N1CCCC1)[C@H](O)C(C)(C)O2.CS(=O)(=O)O", "Max fall in blood pressure": 14}, {"smiles": "CC1(C)Oc2ccc([N+](=O)[O-])cc2[C@@H](N2CCCCC2)[C@@H]1O.CS(=O)(=O)O", "Max fall in blood pressure": 73}, {"smiles": "CC1(C)Oc2cc([N+](=O)[O-])ccc2[C@@H](N2CCCC2)[C@@H]1O.CS(=O)(=O)O", "Max fall in blood pressure": 90}, {"smiles": "CC1(C)Oc2ccc(C#N)cc2[C@@H](N2CCCCC2)[C@@H]1O.Cl", "Max fall in blood pressure": 88}, {"smiles": "CC1(C)Oc2cc([N+](=O)[O-])ccc2[C@@H](N2CCCCC2)[C@@H]1O.Cl", "Max fall in blood pressure": 18}, {"smiles": "CC(=O)c1ccc2c(c1)[C@@H](N1CCCCC1)[C@H](O)C(C)(C)O2.Cl", "Max fall in blood pressure": 12}, {"smiles": "CC1(C)Oc2ccc(C#N)cc2[C@@H](N2CCCC2)[C@@H]1O.Cl", "Max fall in blood pressure": 117}, {"smiles": "CC(=O)c1ccc2c(c1)[C@@H](N1CCCC1)[C@H](O)C(C)(C)O2.Cl", "Max fall in blood pressure": 39}, {"smiles": "CC1(C)Oc2ccc([N+](=O)[O-])cc2[C@@H](N2CCCCCCC2)[C@@H]1O.Cl", "Max fall in blood pressure": 34}, {"smiles": "NNc1nncc2ccccc12", "note": "[HYDRALAZINE]", "Max fall in blood pressure": 65}, {"smiles": "COC(=O)C1=C(C)NC(C)=C(C(=O)OC)C1c1ccccc1[N+](=O)[O-]", "note": "[NIFEDIPINE]", "Max fall in blood pressure": 51}]}, {"tested_on": "Rattus norvegicus", "assay": "Maximum fall in systolic blood pressure, intervals from 1 to 6 hours at a dose of 10 mg/kg administered per orally", "format": "functional, Artery", "conditions": "route oral", "in_short": "as §1", "units": {"Max fall in blood pressure": "mmHg"}, "values": [{"smiles": "CC(=O)Nc1ccc2c(c1)[C@@H](N1CCCCC1)[C@H](O)C(C)(C)O2.CS(=O)(=O)O", "Max fall in blood pressure": 6}, {"smiles": "CC1(C)Oc2ccc([N+](=O)[O-])cc2[C@@H](N2C3CCCC2CCC3)[C@@H]1O.CS(=O)(=O)O", "Max fall in blood pressure": 20}, {"smiles": "CC1(C)Oc2ccc([N+](=O)[O-])cc2[C@@H](N2CCCC2)[C@@H]1O.CS(=O)(=O)O", "Max fall in blood pressure": 98}, {"smiles": "C/C(=N\\O)c1ccc2c(c1)[C@@H](N1CCCCC1)[C@H](O)C(C)(C)O2.CS(=O)(=O)O", "Max fall in blood pressure": 17}, {"smiles": "CC1(C)Oc2ccc([N+](=O)[O-])cc2[C@@H](NC2CC2)[C@@H]1O.CS(=O)(=O)O", "Max fall in blood pressure": 31}, {"smiles": "COC(=O)c1ccc2c(c1)[C@@H](N1CCCC1)[C@H](O)C(C)(C)O2.CS(=O)(=O)O", "Max fall in blood pressure": 58}, {"smiles": "CC1(C)Oc2ccc([N+](=O)[O-])cc2[C@@H](N2CCCCC2)[C@@H]1O.CS(=O)(=O)O", "Max fall in blood pressure": 105}, {"smiles": "CC1(C)Oc2ccc(C(=O)O)cc2[C@@H](N2CCCC2)[C@@H]1O", "Max fall in blood pressure": 2}, {"smiles": "CC1(C)Oc2cc([N+](=O)[O-])ccc2[C@@H](N2CCCC2)[C@@H]1O.CS(=O)(=O)O", "Max fall in blood pressure": 99}, {"smiles": "CC1(C)Oc2ccc(C(N)=O)cc2[C@@H](N2CCCCC2)[C@@H]1O.CS(=O)(=O)O", "Max fall in blood pressure": 9}, {"smiles": "CC1(C)Oc2cccc(C#N)c2[C@@H](N2CCCCC2)[C@@H]1O.Cl", "Max fall in blood pressure": 13}, {"smiles": "CC1(C)Oc2ccc(C#N)cc2[C@@H](N2CCCCC2)[C@@H]1O.Cl", "Max fall in blood pressure": 107}, {"smiles": "CC1(C)Oc2ccc([N+](=O)[O-])cc2[C@@H](N2CCCCCC2)[C@@H]1O.Cl", "Max fall in blood pressure": 17}, {"smiles": "CC1(C)Oc2cc([N+](=O)[O-])ccc2[C@@H](N2CCCCC2)[C@@H]1O.Cl", "Max fall in blood pressure": 48}, {"smiles": "Cc1ccc2c(c1)[C@@H](N1CCCCC1)[C@H](O)C(C)(C)O2.Cl", "Max fall in blood pressure": 34}, {"smiles": "CC1(C)Oc2ccc(F)cc2[C@@H](N2CCCCC2)[C@@H]1O.Cl", "Max fall in blood pressure": 16}, {"smiles": "CC(=O)c1ccc2c(c1)[C@@H](N1CCCCC1)[C@H](O)C(C)(C)O2.Cl", "Max fall in blood pressure": 51}, {"smiles": "CC1CCN([C@@H]2c3cc([N+](=O)[O-])ccc3OC(C)(C)[C@H]2O)CC1.Cl", "Max fall in blood pressure": 28}, {"smiles": "CC1(C)Oc2c(C#N)cccc2[C@@H](N2CCCCC2)[C@@H]1O.Cl", "Max fall in blood pressure": 5}, {"smiles": "CC(=O)c1ccc2c(c1)[C@@H](N1CCCC1)[C@H](O)C(C)(C)O2.Cl", "Max fall in blood pressure": 53}, {"smiles": "CC1(C)Oc2ccc([N+](=O)[O-])cc2[C@@H](N2CCCCCCC2)[C@@H]1O.Cl", "Max fall in blood pressure": 53}, {"smiles": "NNc1nncc2ccccc12", "note": "[HYDRALAZINE]", "Max fall in blood pressure": 113}]}, {"tested_on": "Rattus norvegicus", "assay": "Maximum fall in systolic blood pressure, intervals from 1 to 6 hours at a dose of 100 mg/kg administered per orally", "format": "functional, Artery", "conditions": "route oral", "in_short": "as §1", "units": {"Max fall in blood pressure": "mmHg"}, "values": [{"smiles": "CC(=O)Nc1ccc2c(c1)[C@@H](N1CCCCC1)[C@H](O)C(C)(C)O2.CS(=O)(=O)O", "Max fall in blood pressure": 14}, {"smiles": "C/C(=N\\O)c1ccc2c(c1)[C@@H](N1CCCCC1)[C@H](O)C(C)(C)O2.CS(=O)(=O)O", "Max fall in blood pressure": 74}, {"smiles": "CC1(C)Oc2ccc([N+](=O)[O-])cc2[C@@H](NC2CC2)[C@@H]1O.CS(=O)(=O)O", "Max fall in blood pressure": 95}, {"smiles": "CC1(C)Oc2ccc(C(N)=O)cc2[C@@H](N2CCCCC2)[C@@H]1O.CS(=O)(=O)O", "Max fall in blood pressure": 30}, {"smiles": "CC1(C)Oc2cccc(C#N)c2[C@@H](N2CCCCC2)[C@@H]1O.Cl", "Max fall in blood pressure": 33}, {"smiles": "CC1(C)Oc2ccc([N+](=O)[O-])cc2[C@@H](N2CCCCCC2)[C@@H]1O.Cl", "Max fall in blood pressure": 96}, {"smiles": "CC1(C)Oc2cc([N+](=O)[O-])ccc2[C@@H](N2CCCCC2)[C@@H]1O.Cl", "Max fall in blood pressure": 79}, {"smiles": "Cc1ccc2c(c1)[C@@H](N1CCCCC1)[C@H](O)C(C)(C)O2.Cl", "Max fall in blood pressure": 43}, {"smiles": "CC1(C)Oc2ccc(F)cc2[C@@H](N2CCCCC2)[C@@H]1O.Cl", "Max fall in blood pressure": 26}, {"smiles": "CC(=O)c1ccc2c(c1)[C@@H](N1CCCCC1)[C@H](O)C(C)(C)O2.Cl", "Max fall in blood pressure": 127}, {"smiles": "CC1(C)Oc2c(C#N)cccc2[C@@H](N2CCCCC2)[C@@H]1O.Cl", "Max fall in blood pressure": 33}, {"smiles": "CC(=O)c1ccc2c(c1)[C@@H](N1CCCC1)[C@H](O)C(C)(C)O2.Cl", "Max fall in blood pressure": 78}]}, {"organism": "Rattus norvegicus", "assay": "Compound was tested at 9.7e-6M for inhibition of spontaneous activity in rat isolated portal vein", "conditions": "not given", "units": {"Inhibition": "%"}, "values": [{"smiles": "CC1(C)Oc2ccc(C#N)cc2[C@@H](N2CCCC2)[C@@H]1O.Cl", "Inhibition": 32}, {"smiles": "NNc1nncc2ccccc12", "note": "[HYDRALAZINE]", "Inhibition": 40}]}, {"tested_on": "Rattus norvegicus", "assay": "Maximum fall in systolic blood pressure at interval from 1 to 6 hours at a dose of 0.3 mg/kg when administered perorally in rats", "format": "functional, Artery", "conditions": "route oral", "in_short": "as §1", "units": {"Max fall in blood pressure": "mmHg"}, "values": [{"smiles": "CC1(C)Oc2ccc(C#N)cc2[C@@H](N2CCCCC2)[C@@H]1O.Cl", "Max fall in blood pressure": 29}, {"smiles": "CC1(C)Oc2ccc(C#N)cc2[C@@H](N2CCCC2)[C@@H]1O.Cl", "Max fall in blood pressure": 15}, {"smiles": "COC(=O)C1=C(C)NC(C)=C(C(=O)OC)C1c1ccccc1[N+](=O)[O-]", "note": "[NIFEDIPINE]", "Max fall in blood pressure": 20}]}, {"tested_on": "Rattus norvegicus", "assay": "Maximum fall in systolic blood pressure at interval from 1 to 6 hours at a dose of 1 mg/kg when administered perorally in rats", "format": "functional, Artery", "conditions": "route oral", "in_short": "as §1", "units": {"Max fall in blood pressure": "mmHg"}, "values": [{"smiles": "CC1(C)Oc2ccc([N+](=O)[O-])cc2[C@@H](N2CCCC2)[C@@H]1O.CS(=O)(=O)O", "Max fall in blood pressure": 52}, {"smiles": "CC1(C)Oc2ccc([N+](=O)[O-])cc2[C@@H](N2CCCCC2)[C@@H]1O.CS(=O)(=O)O", "Max fall in blood pressure": 28}, {"smiles": "CC1(C)Oc2cc([N+](=O)[O-])ccc2[C@@H](N2CCCC2)[C@@H]1O.CS(=O)(=O)O", "Max fall in blood pressure": 44}, {"smiles": "CC1(C)Oc2ccc(C#N)cc2[C@@H](N2CCCCC2)[C@@H]1O.Cl", "Max fall in blood pressure": 35}, {"smiles": "CC1(C)Oc2ccc(C#N)cc2[C@@H](N2CCCC2)[C@@H]1O.Cl", "Max fall in blood pressure": 43}, {"smiles": "NNc1nncc2ccccc12", "note": "[HYDRALAZINE]", "Max fall in blood pressure": 32}, {"smiles": "COC(=O)C1=C(C)NC(C)=C(C(=O)OC)C1c1ccccc1[N+](=O)[O-]", "note": "[NIFEDIPINE]", "Max fall in blood pressure": 33}]}, {"tested_on": "Rattus norvegicus", "assay": "Maximum fall in systolic blood pressure at interval from 1 to 6 hours at a dose of 30 mg/kg when administered perorally in rats", "format": "functional, Artery", "conditions": "route oral", "in_short": "as §1", "units": {"Max fall in blood pressure": "mmHg"}, "values": [{"smiles": "C/C(=N\\O)c1ccc2c(c1)[C@@H](N1CCCCC1)[C@H](O)C(C)(C)O2.CS(=O)(=O)O", "Max fall in blood pressure": 80}, {"smiles": "COC(=O)c1ccc2c(c1)[C@@H](N1CCCC1)[C@H](O)C(C)(C)O2.CS(=O)(=O)O", "Max fall in blood pressure": 65}, {"smiles": "Cc1ccc2c(c1)[C@@H](N1CCCCC1)[C@H](O)C(C)(C)O2.Cl", "Max fall in blood pressure": 44}, {"smiles": "CC(=O)c1ccc2c(c1)[C@@H](N1CCCCC1)[C@H](O)C(C)(C)O2.Cl", "Max fall in blood pressure": 65}, {"smiles": "CC(=O)c1ccc2c(c1)[C@@H](N1CCCC1)[C@H](O)C(C)(C)O2.Cl", "Max fall in blood pressure": 66}, {"smiles": "CC1(C)Oc2ccc([N+](=O)[O-])cc2[C@@H](N2CCCCCCC2)[C@@H]1O.Cl", "Max fall in blood pressure": 82}]}]}
